Assay results reported in ChEMBL document CHEMBL2146402, “Cytotoxic lignans from fruits of Cleistanthus indochinensis: synthesis of cleistantoxin derivatives” (J Nat Prod, 2012).
Activity calls are given as the source filed them. No cut-off for these calls is given here.

Assays:
Format in all cases: functional, cell-based
KB [1] = test: Cytotoxicity against human KB cells at 100 ug/mL after 72 hrs by neutral red assay
MCF7 = test: Cytotoxicity against human MCF7 cells
KB [2] = test: Cytotoxicity against human KB cells after 72 hrs by neutral red assay
Outline: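 KB human nasopharynx carcinoma cells grown in D-MEM with 10% fetal calf serum, 2 mM L-glutamine, penicillin G, streptomycin and gentamicin. Seeded at 3 × 10³ cells/mL and exposed to compounds (stocks in DMSO/H₂O 1:9) for 72 h at 37 °C in air/CO₂ 95:5. Living cells stained with neutral red, OD read at 540 nm. IC50 is the concentration reducing growth to 50% of control. Taxotere reference.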

HT-29 = test: Cytotoxicity against human HT-29 cells
[3] = Cytotoxicity against human MCF7/R cells; conditions: MCF7R

In the case of `COc1c2c(cc3c1[C@H]1C(=O)OC[C@H]1[C@H](C(=O)NCc1ccco1)[C@@H]3c1ccc3c(c1)OCO3)OCO2`, the Activity (KB [1]) is reported as “inactive”.
With `COc1c2c(cc3c1[C@H]1C(=O)OC[C@H]1[C@H](C(=O)N(Cc1ccccc1)Cc1ccccc1)[C@@H]3c1ccc3c(c1)OCO3)OCO2` the Activity (KB [1]) was “inactive”.
`COc1c2c(cc3c1[C@H](O)[C@H]1COC(=O)[C@@H]1[C@@H]3c1ccc3c(c1)OCO3)OCO2` [CLEISTANTOXIN] gave an IC50 (MCF7) of 36 nM, an IC50 (KB [2]) of 22 nM and an IC50 (HT-29) of 35 nM. It also gave an IC50 [3] of 14 nM.
With `COc1c2c(cc3c1[C@H]1C(=O)OC[C@H]1[C@H](C(=O)NCc1ccc(Cl)c(Cl)c1)[C@@H]3c1ccc3c(c1)OCO3)OCO2` the Activity (KB [1]) was “inactive”.
`COc1c2c(cc3c1[C@H]1C(=O)OC[C@H]1[C@H](C(=O)N1CCCCC1)[C@@H]3c1ccc3c(c1)OCO3)OCO2` showed an IC50 (KB [2]) of 42 µg/mL.
With `COc1c2c(cc3c1[C@H]1C(=O)OC[C@H]1[C@H](C(=O)O)[C@@H]3c1ccc3c(c1)OCO3)OCO2` the Activity (KB [1]) was “inactive”.
In the case of `COc1c2c(cc3c1[C@@H]1OC(=O)[C@H]([C@@H]3c3ccc4c(c3)OCO4)[C@@H]1CO)OCO2` [NEOCLEISTANTOXIN], the IC50 (KB [2]) is reported as 1400 nM.
With `COc1c2c(cc3c1[C@@H](C#N)[C@H]1COC(=O)[C@@H]1[C@@H]3c1ccc3c(c1)OCO3)OCO2` the IC50 (KB [2]) was 1.2 µg/mL.
With `COc1c2c(cc3c1[C@H]1C(=O)OC[C@H]1[C@H](C(=O)n1ccnc1)[C@@H]3c1ccc3c(c1)OCO3)OCO2` the Activity (KB [1]) was “inactive”.
For `COc1c2c(cc3c1[C@H]1C(=O)OC[C@H]1[C@H](C(=O)NCc1ccc(F)cc1)[C@@H]3c1ccc3c(c1)OCO3)OCO2`, the Activity (KB [1]) was “inactive”.
For `COc1c2c(cc3c1[C@H]1C(=O)OC[C@H]1[C@H](C(=O)NC1CCCC1)[C@@H]3c1ccc3c(c1)OCO3)OCO2`, the Activity (KB [1]) was “inactive”.
`COc1c2c(cc3c1[C@H]1C(=O)OC[C@H]1[C@H](C(=O)NC1CCCCCC1)[C@@H]3c1ccc3c(c1)OCO3)OCO2` gave an IC50 (KB [2]) of 26 µg/mL.
